Screening data deposited in PubChem by Johns Hopkins Ion Channel Center.
RGS4 act – RGS4 potentiators or activators, primary screen, cell-based, HEK293 M3R inducible RGS4, calcium flux; B-score at 10 µM; hit rate 0.92% among 310,000; carbachol calcium flux Fluo4; stronger effect = lower value;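 active means B-score of the integrated calcium signal more than 4 SD below the library mean, with starting fluorescence not abnormally high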;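 further: negative B-score means reduced calcium response which marks RGS4 activation or potentiation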
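System – HEK293 FlpIn-TREx cells, stable M3R, doxycycline-inducible RGS4 · Reagent – ECmax carbachol challenge · Times – compound preincubation 20 min at room temperature before agonist · Technique – Fluo4 fluorescence kinetic imaging of calcium · Measure – B score of integrated Fluo4 ratio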
MrgX1 PAM – positive allosteric modulators of MrgX1, primary screen, HEK293 cells, Fluo-4 calcium flux. Mas-related G-protein coupled receptor member X1 (Homo sapiens), Q96LB2. FDSS; stronger effect = higher value. B-score at 10 µM. hit rate 0.63% among 310,000. AID 588675, 2011;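 active means plate-corrected calcium response at least 3 library SD above typical, normal starting fluorescence, not activating the receptor alone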;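 further: compound read alongside a low EC10 to EC30 dose of BAM8-22 agonist; peak minus trough fluorescence over baseline measured at the second addition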
Target sequence (Q96LB2 whole entry, looked up): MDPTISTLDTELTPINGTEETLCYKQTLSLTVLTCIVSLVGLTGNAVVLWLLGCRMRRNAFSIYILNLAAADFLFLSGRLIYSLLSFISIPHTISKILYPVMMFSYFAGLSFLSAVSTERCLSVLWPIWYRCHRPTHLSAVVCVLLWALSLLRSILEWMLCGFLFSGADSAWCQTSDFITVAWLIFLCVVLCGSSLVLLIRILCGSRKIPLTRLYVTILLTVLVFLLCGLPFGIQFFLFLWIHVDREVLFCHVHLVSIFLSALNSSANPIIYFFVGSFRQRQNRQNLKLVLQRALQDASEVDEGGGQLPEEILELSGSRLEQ
MrgX1 antagonist – antagonists of human MrgX1 receptor, primary screen, HEK293 cells, Fluo-4 calcium flux; B-score at 10 µM; BAM8-22 antagonism; stronger effect = lower value; hit rate 1.3% among 310,000; AID 588676, 2011; Mas-related G-protein coupled receptor member X1 (Homo sapiens), Q96LB2;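 active means calcium-response B-score plate-corrected more than 3 library SD below zero, starting fluorescence within 5 deviations, no agonist response on first addition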;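 further: peak minus trough fluorescence over baseline after final BAM8-22 challenge near maximal dose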
RGS4 block – RGS4 inhibitors, primary screen, cell-based, HEK293 M3R inducible RGS4, calcium flux. Fluo-4 calcium flux; stronger effect = higher value; triggered by carbachol at its EC20. hit rate 0.45% among 310,000. Regulator of G-protein signaling 4 (Homo sapiens), P49798. B-score at 10 µM;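 active means B-score, a plate-corrected calcium signal, over three deviations above library mean, with baseline fluorescence within five deviations of library mean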;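 further: RGS4 expression induced by doxycycline in cells with stable M3 receptor; B-score is computed from the integrated fluorescence ratio over baseline after carbachol; higher B-score means a larger calcium signal and so more RGS4 inhibition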
Target sequence (P49798 whole entry, looked up): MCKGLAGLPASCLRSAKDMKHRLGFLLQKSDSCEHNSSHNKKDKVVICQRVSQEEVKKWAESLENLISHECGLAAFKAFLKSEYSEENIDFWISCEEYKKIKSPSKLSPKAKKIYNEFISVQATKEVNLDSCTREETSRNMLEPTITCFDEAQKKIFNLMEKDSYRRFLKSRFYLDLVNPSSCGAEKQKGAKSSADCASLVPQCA
MrgX1 ag – agonists of human MrgX1 receptor, primary screen, HEK293 cells, Fluo-4 calcium flux | Mas-related G-protein coupled receptor member X1 (Homo sapiens), Q96LB2 | B-score at 10 µM | Fluo-4 calcium fluorescence, agonist mode; stronger effect = higher value | AID 588627, 2011 | hit rate 0.44% among 310,000;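 active means calcium response B-score plate-corrected fluorescence ratio at least 3 library SD, with starting fluorescence B-score inside 5 SD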
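Test system: Stable human MrgX1 HEK293 cell line | Schedule: Overnight plating before 1 h dye loading | Read-out basis: Baseline-normalised fluorescence change ratio, B-scored | Detection: Kinetic calcium dye fluorescence, Fluo-4 NW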
RGS4 block valid – enhanced carbachol calcium response, M3R/RGS4 cells, RGS4 inhibitor project, cell-based, validation screen, HEK293 M3R/RGS4, calcium flux. calcium response, % at 10 µM. shares compounds with RGS4 block. hit rate 65% among 1,700. carbachol calcium Fluo-4 fluorescence; carbachol added at its EC20; 0 = buffer wells, 100 = carbachol control;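 active means duplicate-averaged calcium response above the buffer-only control mean plus 5 SD of those controls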;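 further: integrated fluorescence ratio F max minus min over baseline F0; higher response in RGS4-induced cells means RGS4 inhibition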
M3R Ca ctr – carbachol calcium response in non-induced M3R cells, confirmation, counter-screen for RGS4 inhibitor project, cell-based, HEK293 M3R. shares compounds with RGS4 block. carbachol calcium Fluo-4; submaximal (EC20) carbachol stimulus; buffer wells 0%, carbachol control wells 100%. activity (percent), % at 10 µM. hit rate 20% among 1,900. AID 493000, 2010; call rule not given here;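 further: RGS4 induction absent so cells express M3R without RGS4; higher means more calcium signal and flags a non-specific hit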
M3R basal Ca ctr – second RGS4 inhibitor counter-screen in uninduced cells lacking carbachol | calcium response (agonist-mode artifact), % at 10 µM | shares compounds with RGS4 block | HEK293 M3R/RGS4 non-induced, Fluo-4 calcium, no carbachol; normalised: buffer wells 0%, carbachol wells 100% | hit rate 22% among 1,900;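 active means duplicate-averaged calcium rise in uninduced cells above buffer wells' mean plus 5 SD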
* = called active by the depositor; i = inactive; / = not tested or not shown. Only some compounds are listed: those with a hit (about 3.5% of all), similar ones and a draw of the others.

SMILES	RGS4 act	MrgX1 PAM	MrgX1 antagonist	RGS4 block	MrgX1 ag	RGS4 block valid	M3R Ca ctr	M3R basal Ca ctr
C/C=C1/C[C@@H](C)[C@](O)(CO)C(=O)OCC2=CCN3CC[C@@H](OC1=O)[C@@H]23	/	i	i	/	i	/	/	/
Cc1nn(Cc2ccccc2)c(Cl)c1C(=O)NC1CCCc2ccccc21 (configuration not stated)	i	i	i	i	i	/	/	/
CC12CN3CN(C1)CC(C)(C3)C2=NO	i	i	i	5.2*	i	i	i	i
O=C1/C(=C\c2ccc(Cl)c(Cl)c2)N2CCC1CC2	i	i	i	21.2*	i	16.5%*	i	i
COc1ccc(OC)c(N2C(=O)NC(=O)/C(=C\c3ccc([N+](=O)[O-])s3)C2=O)c1	i	i	i	8.03*	i	18.5%*	i	i
Cc1cc(OCC(=O)O)c2c3c(c(=O)oc2c1)CCCC3	i	i	i	i	i	/	/	/
CC(N)Cc1cn(Cc2ccccc2)c2ccccc12 (configuration not stated)	i	i	i	i	i	/	/	/
CCc1cc2c(s1)NC(=O)CN=C2c1cccs1	i	i	i	5.96*	i	24.5%*	31.0%*	i
CCNC(=O)C1OC(n2cnc3c(N)ncnc32)C(O)C1O (configuration not stated)	i	i	i	15.2*	30*	48.5%*	71.5%*	i
O=C(Nc1ccccc1OC(=O)N1CCCCC1)N1CCCCC1	i	i	i	i	i	/	/	/
CN1C(=O)NC(=O)/C(=C/c2ccc([N+](=O)[O-])s2)C1=O	i	i	i	7.21*	i	14.5%*	i	i
CN(C)CC1CCCCC1OC(=O)Cc1ccc(Cl)c([N+](=O)[O-])c1 (configuration not stated)	i	i	i	i	i	/	/	/
C#CCN1CCN(c2cccc(C(F)(F)F)c2)CC1	i	i	i	i	i	/	/	/
O=C1NC(=S)NC(=O)C1=Cc1ccc(Br)s1	i	i	i	22.1*	i	78.0%*	i	18.0%*
CN1C(=O)/C(=C\c2ccc(Br)s2)C(=O)NC1=S	i	i	i	19.4*	i	5.5%*	i	i
Cc1ccc(C(O)P(=O)(Oc2ccccc2)Oc2ccccc2)cc1 (configuration not stated)	i	i	i	i	i	/	/	/
Cc1ccc(-n2c(CNCc3ccc(F)cc3)nc3ccccc3c2=O)cc1	i	i	i	i	i	/	/	/
Cn1cccc1/C=C1/C(=O)NC(=O)N(Cc2ccc(F)cc2)C1=O	i	i	i	i	i	i	i	9.0%*
CCCCOc1ccc(CN2CCN(CCO)CC2)cc1	i	i	i	i	i	/	/	/
O=C1NC(=O)N(c2ccccc2)C(=O)/C1=C\C=C\c1ccccc1	i	i	i	16.1*	i	114.5%*	31.0%*	24.5%*
Cn1cccc1/C=C1/C(=O)NC(=S)N(Cc2ccc(F)cc2)C1=O	i	7.05*	i	7.22*	i	i	i	i
Cc1cc(C)cc(N2C(=O)NC(=O)/C(=C\C=C\c3ccco3)C2=O)c1	i	i	i	23.3*	i	59.0%*	80.0%*	36.0%*
O=c1oc2ccccc2c(O)c1[C@H]1c2ccc(O)cc2Oc2c1c(=O)oc1ccccc21	i	i	i	11.2*	i	58.5%*	35.0%*	i
O=C1/C(=C\c2ccc(Cl)cc2Cl)N2CCC1CC2	i	i	i	7.69*	i	6.5%*	i	i
O=C1C2CCN(CC2)C12CC2c1ccc(C(F)(F)F)cc1 (configuration not stated)	i	i	i	i	i	/	/	/
SMILES	RGS4 act	MrgX1 PAM	MrgX1 antagonist	RGS4 block	MrgX1 ag	RGS4 block valid	M3R Ca ctr	M3R basal Ca ctr
O=C1NC(=O)N(Cc2ccc(F)cc2)C(=O)/C1=C\C=C\c1ccco1	i	8.26*	i	12.2*	i	10.5%*	i	12.5%*
Clc1ccc(C(OCCN2CCCCC2)c2ccccc2)cc1 (configuration not stated)	/	i	i	/	i	/	/	/
O=C1NC(=S)N(c2ccccc2F)C(=O)/C1=C\c1cccs1	i	i	i	9.49*	i	33.5%*	i	i
Cc1cccc(NP(=O)(Oc2ccccc2F)Oc2ccccc2F)c1C	i	i	i	4.88*	i	i	i	i
C=C[C@H]1CN2CC[C@H]1C[C@@H]2[C@@H](O)c1ccnc2ccccc12	/	i	i	/	i	/	/	/
COC(=O)C(C)NC(=S)N1CC2C[C@@H](C1)Cn1c2cccc1=O (some centres not stated)	i	i	i	i	i	/	/	/
Cc1cccc(-n2c(O)c(/C=C3/C(c4ccccc4)=Nc4ccccc43)c(=O)[nH]c2=O)c1	i	i	i	i	47.1*	/	i	29.0%*
Cc1cc(/C=C2\C(=O)NC(=S)N(C)C2=O)c(C)n1C1CCCCC1	i	i	i	i	i	/	/	/
Cc1ccc(N2C(=O)NC(=O)/C(=C/C=C/c3ccco3)C2=O)cc1	i	i	i	i	i	i	i	16.0%*
Cc1ccc2c(c1)N(N=O)CCC2	i	i	i	i	i	/	/	/
CCOc1ccc(-c2cc(C)[n+](CCO)c(-c3ccc(OCC)cc3)c2)cc1	i	i	i	i	i	/	/	/
CC1=CC(=C2C(=O)NC(=S)NC2=O)C=C(C(F)(F)F)N1CCc1ccccc1	i	i	i	i	i	/	/	/
